Measurements taken from article PMC6500440 (International Journal of Nanomedicine, 2019).
Like-named read-outs stand apart in the source and are kept apart here.

Tests used:
[1] = Gel permeation chromatography; format: physicochemical
How it was run: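 Test peptide alone in buffer, no phospholipid, at 1, 5 and 10 mg/mL; one condition also incubated at 50°C. Analysed by size-exclusion GPC on a TSK G3000SWx column (7.8 mm×30 cm), eluted with PBS at 1.0 mL/min at ambient temperature, UV detection at 220 nm. Molecular weight was assigned from retention time.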

[2] = cited from earlier work
[3] = Lipid solubilization assay; format: physicochemical; conditions: 5.0 mg/mL LUVs in 10 mM sodium phosphate buffer pH 7.4, before addition of 22A peptide
How it was run: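 Phospholipid (POPC or egg sphingomyelin) chloroform stock was dried under nitrogen and hydrated in 10 mM sodium phosphate, pH 7.4. It then went through 5–7 freeze-thaw cycles and was extruded 10 times through 100 nm membranes, at 25°C for POPC and 45°C for eSM. The 5.0 mg/mL LUV suspension was read for turbidity as UV absorbance at 600 nm on a microplate spectrophotometer.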

[4] = Dynamic light scattering particle size; format: physicochemical
How it was run: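 LUVs (POPC or egg sphingomyelin) were made by drying the chloroform stock under nitrogen, hydrating in 10 mM sodium phosphate pH 7.4, doing 5–7 freeze-thaw cycles, and extruding 10× through 100 nm membranes (25°C POPC, 45°C eSM). For sHDL, 5.0 mg/mL lipid and peptide solutions were mixed 1:1 wt/wt (~3.75:1 molar). Samples were diluted to 1.0 mg/mL peptide, and intensity- and volume-weighted distributions were read at 25°C.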

[5] = target: the molecule itself; assay: SEC + other: dynamic light scattering
[6] = 22A 1 mg/mL in buffer without phospholipid, after incubation at 50°C
[7] = 22A in buffer without phospholipid, before dissociation
[8] = as restated in Results, no reference given
[9] = lipid LUV + 22A 1:1 wt/wt incubated 24 hr at 25°C

Molecule: PVLDLFRELLNELLEALKQKLK [22A]
- GPC retention time of monomeric peptide [1, 6]: 14.9 min
- molecular weight corresponding to GPC retention time, monomeric peptide [1, 6]: ~ 2500 Da
- association state of peptide without lipid ([1]; 22A in buffer without phospholipid, 1, 5 and 10 mg/mL, initial, GPC and DLS): self-associated
- GPC retention time of self-associated peptide [1, 7]: 9.6 min
- molecular weight corresponding to GPC retention time, self-associated peptide [1, 7]: ~ 145,000 Da

Molecule: synthetic sphingomyelin [sSM]
- transition temperature (Tm) [2, 8]: approximately 40 °C

Molecule: CCCCCCCC/C=C\CCCCCCCC(=O)O[C@H](COC(=O)CCCCCCCCCCCCCCC)COP(=O)([O-])OCC[N+](C)(C)C [POPC, 1-palmitoyl-2-oleoyl-sn-glycero-3-phosphocholine]
- UV 600 nm absorbance (turbidity) of LUV solution [3]: 0.26
- LUV diameter ([4]; extruded LUVs, 5.0 mg/mL solutions, before addition of 22A peptide): 120 nm
- DLS volume (distribution, %): LUV [4, 9]: 0.1%
- DLS volume (distribution, %): sHDL [4, 9]: 99.9%
- DLS intensity (size, nm): LUV ([4]; lipid LUV + 22A 1:1 wt/wt incubated 24 hr at 25°C, remaining liposomes): 137.3 nm
- DLS volume (distribution, %): sHDL ([4]; lipid LUV + 22A 1:1 wt/wt incubated 24 hr at 37°C): 100%
- DLS volume (distribution, %): sHDL ([4]; lipid LUV + 22A 1:1 wt/wt incubated 24 hr at 50°C): 100%
- transition temperature (Tm) [2, 8]: −2 °C
- transition temperature (Tm) [2]: −2 °C

Molecule: PVLDLFRELLNELLEALKQKLK [ESP-24218 peptide (22A), ApoA-I-mimetic peptide]
- binding result [5]: binds
